In ChEMBL document CHEMBL1121719, “1-Oxacephalosporins: enhancement of beta-lactam reactivity and antibacterial activity” (1981):
Converted amounts (≈) assume the structure as drawn.

Legend:
[1] = test system: Proteus mirabilis; test: Inhibitory concentration of compound was tested against gram negative Proteus mirabilis PR-4.; format: functional
Procedure, shortened: (§1)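 MIC by agar dilution on sensitivity test agar with serial twofold antibiotic dilutions. The inoculum was an overnight tryptose broth culture diluted to about 10⁶ cells/mL. Plates were incubated at 37 °C for 18-20 h. MIC was the lowest concentration inhibiting visible growth.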

[2] = test system: Beta-lactamase (Proteus vulgaris); test: Hydrolysis rate by the beta-lactamase from Proteus vulgaris 31 relative to cephaloridine.
[3] = molecular target: Beta-lactamase (Escherichia coli K-12) (UniProt P00811); test: Hydrolysis rate by the beta-lactamase from Escherichia coli 6 relative to cephaloridine.
Procedure, shortened: (§2)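 Cells were grown statically in nutrient phosphate broth for 16 h at 37 °C and disrupted ultrasonically. β-lactamase was partially purified on CM-Sephadex C-50. Substrate (100 μM final) was hydrolysed in 0.1 M potassium phosphate pH 7.0 at 30 °C, with the enzyme diluted in buffer containing 0.001% gelatin. Rate came from the slope of UV optical density decrease and was expressed relative to cephaloridine = 100.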

[4] = molecular target: T1, Beta-lactamase (Klebsiella oxytoca) (UniProt Q8RT60); test: Hydrolysis rate by beta-lactamase of Klebsiella sp. 363 relative to cephaloridine (100)
T1 sequence (whole entry): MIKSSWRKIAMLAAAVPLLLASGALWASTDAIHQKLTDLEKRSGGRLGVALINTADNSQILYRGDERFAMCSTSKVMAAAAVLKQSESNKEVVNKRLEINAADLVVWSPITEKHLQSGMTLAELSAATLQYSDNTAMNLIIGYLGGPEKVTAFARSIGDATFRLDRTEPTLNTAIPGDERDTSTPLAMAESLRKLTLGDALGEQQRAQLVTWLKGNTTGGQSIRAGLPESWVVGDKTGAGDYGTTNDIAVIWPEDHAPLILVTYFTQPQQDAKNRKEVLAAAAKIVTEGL
Procedure, shortened: (§3)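 Constitutive producers were grown statically in nutrient phosphate broth at 37 °C for 16 h, then sonicated. Enzyme was partially purified on DEAE-Sephadex A-25 (phosphate gradient, 0.01 M pH 8.0 to 0.5 M pH 6.2). Assay conditions: 0.1 M potassium phosphate pH 7.0, 30 °C, 0.001% gelatin in enzyme diluent, 100 μM final substrate. Hydrolysis rate was taken from the slope of UV absorbance decrease, with cephaloridine set to 100.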

[5] = test system: Klebsiella pneumoniae; test: Inhibitory concentration of compound was tested against gram negative Klebsiella pneumoniae.; format: functional; procedure, shortened: as §1
[6] = molecular target: Beta-lactamase TEM (Escherichia coli) (UniProt P62593); test: Hydrolysis rate by the beta-lactamase from Escherichia coli W3110 RTEM relative to cephaloridine.; procedure, shortened: as §3
[7] = test system: Escherichia coli; test: Inhibitory concentration of compound was tested against gram negative Escherichia coli 73.; format: functional; procedure, shortened: as §1
[8] = test system: Escherichia coli; test: Inhibitory concentration of compound was tested against gram negative Escherichia coli H organism.; format: functional; procedure, shortened: as §1
[9] = test system: Klebsiella pneumoniae; test: (§4) Inhibitory concentration of compound was tested against gram negative Klebsiella sp 363.; format: functional; procedure, shortened: as §1
[10] = test system: Escherichia coli; test: Inhibitory concentration of compound was tested against gram negative Escherichia coli NIH JC-2.; format: functional; procedure, shortened: as §1
[11] = test system: Klebsiella; test: as §4; format: functional; procedure, shortened: as §1
[12] = test system: Beta-lactamase (Klebsiella sp.); test: Hydrolysis rate by the beta-lactamase from Klebsiella sp. 363 relative to cephaloridine (100)
[13] = test system: Beta-lactamase (Enterobacter cloacae); test: Hydrolysis rate by the beta-lactamase from Enterobacter cloacae 214 relative to cephaloridine (100)
[14] = test system: Beta-lactamase (Proteus vulgaris); test: Hydrolysis rate by the beta-lactamase from Proteus vulgaris 31 relative to cephaloridine (100)
[15] = molecular target: Beta-lactamase (Enterobacter cloacae) (UniProt P05364); test: Hydrolysis rate by the beta-lactamase from Enterobacter cloacae 214 relative to cephaloridine (100); c= Hydrolysis was not detected; procedure, shortened: as §2
[16] = molecular target: Beta-lactamase (Escherichia coli K-12) (UniProt P00811); test: Hydrolysis rate by the beta-lactamase from Escherichia coli 6 relative to cephaloridine (100); c= Hydrolysis was not detected; procedure, shortened: as §2
[17] = molecular target: Beta-lactamase (Escherichia coli K-12) (UniProt P00811); test: Hydrolysis rate by the beta-lactamase from Escherichia coli 6 relative to cephaloridine (100);c= Hydrolysis was not detected; procedure, shortened: as §2
[18] = molecular target: Beta-lactamase (Enterobacter cloacae) (UniProt P05364); test: Hydrolysis rate by the beta-lactamase from Enterobacter cloacae 214 relative to cephaloridine (100);c= Hydrolysis was not detected; procedure, shortened: as §2

Beta-lactamase TEM (Escherichia coli), sequence (P62593 whole entry): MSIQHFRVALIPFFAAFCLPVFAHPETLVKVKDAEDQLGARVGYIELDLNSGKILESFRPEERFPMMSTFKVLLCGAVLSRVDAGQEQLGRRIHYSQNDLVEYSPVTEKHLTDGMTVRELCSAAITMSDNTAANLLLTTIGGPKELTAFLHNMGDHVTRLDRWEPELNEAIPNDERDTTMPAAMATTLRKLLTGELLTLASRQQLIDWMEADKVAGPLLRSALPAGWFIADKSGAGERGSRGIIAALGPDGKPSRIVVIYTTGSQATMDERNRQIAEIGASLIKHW
Beta-lactamase (Escherichia coli K-12), sequence (P00811 whole entry): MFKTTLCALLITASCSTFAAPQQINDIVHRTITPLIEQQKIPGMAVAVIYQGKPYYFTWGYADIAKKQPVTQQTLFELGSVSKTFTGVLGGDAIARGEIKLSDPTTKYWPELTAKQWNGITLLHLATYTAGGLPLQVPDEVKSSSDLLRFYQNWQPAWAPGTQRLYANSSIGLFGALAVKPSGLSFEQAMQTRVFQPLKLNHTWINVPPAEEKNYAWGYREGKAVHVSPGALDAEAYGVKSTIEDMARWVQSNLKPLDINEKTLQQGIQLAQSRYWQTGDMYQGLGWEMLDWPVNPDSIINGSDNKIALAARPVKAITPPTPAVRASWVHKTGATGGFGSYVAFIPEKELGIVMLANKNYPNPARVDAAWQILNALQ
Beta-lactamase (Enterobacter cloacae) (UniProt P05364), sequence (P05364 21-381 limits assumed): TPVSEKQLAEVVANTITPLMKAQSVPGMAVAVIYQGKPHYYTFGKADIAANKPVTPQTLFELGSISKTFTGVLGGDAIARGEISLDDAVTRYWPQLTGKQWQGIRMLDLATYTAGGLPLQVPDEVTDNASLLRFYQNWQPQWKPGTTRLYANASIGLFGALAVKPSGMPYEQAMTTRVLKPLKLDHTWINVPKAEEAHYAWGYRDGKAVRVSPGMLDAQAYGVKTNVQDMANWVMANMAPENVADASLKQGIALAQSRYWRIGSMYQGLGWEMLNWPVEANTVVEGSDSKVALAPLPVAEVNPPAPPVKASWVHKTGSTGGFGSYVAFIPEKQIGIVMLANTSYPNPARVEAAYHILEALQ

| Compound | MIC [1] | Relative hydrolysis rate [2] | Relative hydrolysis rate [3] | Relative hydrolysis rate [4] | MIC [5] | Relative hydrolysis rate [6] | MIC [7] | MIC [8] | MIC [9] | MIC [10] | MIC [11] | Relative hydrolysis rate [12] | Relative hydrolysis rate [13] | Relative hydrolysis rate [14] | Relative hydrolysis rate [15] | Relative hydrolysis rate [16] | Relative hydrolysis rate [17] | Relative hydrolysis rate [18] |
| --- | --- | --- | --- | --- | --- | --- | --- | --- | --- | --- | --- | --- | --- | --- | --- | --- | --- | --- |
| Cn1nnnc1SCC1=C(C(=O)O)N2C(=O)C(NC(=O)Cc3ccc(O)cc3)C2SC1 (configuration not stated) | 1.56 µg/mL (≈ 3.37 µM) | 410 | 360 | 120 | 1.56 µg/mL (≈ 3.37 µM) | 39 | 25 µg/mL (≈ 54.1 µM) | 0.78 µg/mL (≈ 1.69 µM) | 100 µg/mL (≈ 216 µM) | 3.13 µg/mL (≈ 6.77 µM) |  |  |  |  |  |  |  |  |
| Cn1nnnc1SCC1=C(C(=O)O)N2C(=O)C(NC(=O)Cc3csc(N)n3)C2OC1 (configuration not stated) | 0.2 µg/mL (≈ 0.442 µM) | 770 | 360 | 240 | 0.2 µg/mL (≈ 0.442 µM) | 350 | > 100 µg/mL | 0.1 µg/mL (≈ 0.221 µM) | > 100 µg/mL | 0.2 µg/mL (≈ 0.442 µM) |  |  |  |  |  |  |  |  |
| Cn1nnnc1SCC1=C(C(=O)O)N2C(=O)C(NC(=O)/C(=N\O)c3ccc(NS(C)(=O)=O)cc3)C2SC1 (configuration not stated) | 6.25 µg/mL (≈ 11 µM) | 170 | 2.2 | 35 | 1.56 µg/mL (≈ 2.74 µM) | 34 | 50 µg/mL (≈ 87.9 µM) | 0.78 µg/mL (≈ 1.37 µM) | > 100 µg/mL | 0.78 µg/mL (≈ 1.37 µM) |  |  |  |  |  |  |  |  |
| Cn1nnnc1SCC1=C(C(=O)O)N2C(=O)C(NC(=O)Cc3csc(N)n3)C2SC1 (configuration not stated) | 0.1 µg/mL (≈ 0.213 µM) | 250 | 120 | 4.1 | 0.1 µg/mL (≈ 0.213 µM) | 17 | 1.56 µg/mL (≈ 3.33 µM) | 0.05 µg/mL (≈ 0.107 µM) | 6.25 µg/mL (≈ 13.3 µM) | 0.1 µg/mL (≈ 0.213 µM) |  |  |  |  |  |  |  |  |
| Cn1nnnc1SCC1=C(C(=O)O)N2C(=O)C(NC(=O)Cc3ccc(O)cc3)C2OC1 (configuration not stated) | 0.39 µg/mL (≈ 0.874 µM) | 710 | 1200 | 630 | 0.78 µg/mL (≈ 1.75 µM) | 560 | > 100 µg/mL | 0.39 µg/mL (≈ 0.874 µM) | > 100 µg/mL | 0.78 µg/mL (≈ 1.75 µM) |  |  |  |  |  |  |  |  |
| Cn1nnnc1SCC1=C(C(=O)O)N2C(=O)C(NC(=O)/C(=N\O)c3ccc(NS(C)(=O)=O)cc3)C2OC1 (configuration not stated) | 1.56 µg/mL (≈ 2.82 µM) | 330 | 5.5 | 350 | 0.78 µg/mL (≈ 1.41 µM) | 290 | > 100 µg/mL | 0.78 µg/mL (≈ 1.41 µM) | > 100 µg/mL | 0.78 µg/mL (≈ 1.41 µM) |  |  |  |  |  |  |  |  |
| Cc1nnc(SCC2=C(C(=O)O)N3C(=O)C(NC(=O)Cn4cnnn4)C3OC2)s1 (configuration not stated) | 1.56 µg/mL (≈ 3.56 µM) | 1200 | 150 | 380 | 1.56 µg/mL (≈ 3.56 µM) | 620 | > 100 µg/mL | 0.78 µg/mL (≈ 1.78 µM) | > 100 µg/mL | 0.78 µg/mL (≈ 1.78 µM) |  |  |  |  |  |  |  |  |
| CCN1CCN(C(=O)NC(C(=O)NC2C(=O)N3C(C(=O)O)=C(CSc4nnnn4C)CSC23)c2ccc(OC(N)=O)cc2)C(=O)C1=O (configuration not stated) | 1.56 µg/mL (≈ 2.27 µM) | 16 | 5.1 | 3.1 | 0.05 µg/mL (≈ 0.0726 µM) | 59 | 12.5 µg/mL (≈ 18.2 µM) | ≤ 0.013 µg/mL | > 100 µg/mL | 0.1 µg/mL (≈ 0.145 µM) |  |  |  |  |  |  |  |  |
| Cc1nnc(SCC2=C(C(=O)O)N3C(=O)C(NC(=O)Cn4cnnn4)C3SC2)s1 (configuration not stated) |  |  |  |  |  |  | 25 µg/mL (≈ 55 µM) | 1.56 µg/mL (≈ 3.43 µM) |  | 1.56 µg/mL (≈ 3.43 µM) | > 100 µg/mL |  |  |  |  |  |  |  |
| Cn1nnnc1SCC1=C(C(=O)O)N2C(=O)C(NC(=O)C(C(=O)O)c3ccc(O)cc3)C2SC1 (configuration not stated) | 3.13 µg/mL (≈ 6.18 µM) | 20 |  | 6.3 | 3.13 µg/mL (≈ 6.18 µM) | 0.96 | 50 µg/mL (≈ 98.7 µM) | 3.13 µg/mL (≈ 6.18 µM) | 50 µg/mL (≈ 98.7 µM) | 3.13 µg/mL (≈ 6.18 µM) |  |  |  |  |  |  | Hydrolysis not detected | Hydrolysis not detected |
| CCN1CCN(C(=O)NC(C(=O)NC2C(=O)N3C(C(=O)O)=C(CSc4nnnn4C)COC23)c2ccc(OC(N)=O)cc2)C(=O)C1=O (configuration not stated) | 0.2 µg/mL (≈ 0.297 µM) | 34 | 10 | 0.69 | ≤ 0.013 µg/mL | 110 | 12.5 µg/mL (≈ 18.6 µM) | ≤ 0.013 µg/mL | 12.5 µg/mL (≈ 18.6 µM) | ≤ 0.013 µg/mL |  |  |  |  |  |  |  |  |

Next, values leading:

| MIC [1] | Relative hydrolysis rate [2] | Relative hydrolysis rate [3] | Relative hydrolysis rate [4] | MIC [5] | Relative hydrolysis rate [6] | MIC [7] | MIC [8] | MIC [9] | MIC [10] | MIC [11] | Relative hydrolysis rate [12] | Relative hydrolysis rate [13] | Relative hydrolysis rate [14] | Relative hydrolysis rate [15] | Relative hydrolysis rate [16] | Relative hydrolysis rate [17] | Relative hydrolysis rate [18] | Compound |
| --- | --- | --- | --- | --- | --- | --- | --- | --- | --- | --- | --- | --- | --- | --- | --- | --- | --- | --- |
| 0.1 µg/mL (≈ 0.224 µM) | 300 | 39 | 360 | 0.05 µg/mL (≈ 0.112 µM) | 370 | > 100 µg/mL | 0.05 µg/mL (≈ 0.112 µM) | 100 µg/mL (≈ 224 µM) | 0.05 µg/mL (≈ 0.112 µM) |  |  |  |  |  |  |  |  | Cn1nnnc1SCC1=C(C(=O)O)N2C(=O)C(NC(=O)C(O)c3ccccc3)C2OC1 (configuration not stated) |
|  |  | 57 |  |  | 0.75 |  |  |  |  |  |  |  |  |  |  |  |  | CC1=C(C(=O)O)N2C(=O)[C@@H](NC(=O)[C@H](N)c3ccccc3)[C@H]2SC1 |
| 25 µg/mL (≈ 73.5 µM) | 500 | 910 | 100 | 6.25 µg/mL (≈ 18.4 µM) | 18 | 100 µg/mL (≈ 294 µM) | 3.13 µg/mL (≈ 9.2 µM) | > 100 µg/mL | 6.25 µg/mL (≈ 18.4 µM) |  |  |  |  |  |  |  |  | CC1=C(C(=O)O)N2C(=O)C(NC(=O)CSC(F)(F)F)C2OC1 (configuration not stated) |
|  |  | 260 |  |  | 12 |  |  |  |  |  | 9.6 | 95 | 330 |  |  |  |  | CC1=C(C(=O)O)N2C(=O)C(NC(=O)C(N)c3ccccc3)C2OC1 (configuration not stated) |
| 0.39 µg/mL (≈ 0.795 µM) | 86 |  | 80 | 0.2 µg/mL (≈ 0.408 µM) | 19 | 50 µg/mL (≈ 102 µM) | 0.2 µg/mL (≈ 0.408 µM) | 100 µg/mL (≈ 204 µM) | 0.2 µg/mL (≈ 0.408 µM) |  |  |  |  | Hydrolysis not detected | Hydrolysis not detected |  |  | Cn1nnnc1SCC1=C(C(=O)O)N2C(=O)C(NC(=O)C(C(=O)O)c3ccc(O)cc3)C2OC1 (configuration not stated) |
| 0.78 µg/mL (≈ 1.69 µM) |  | 14 | 130 | 0.39 µg/mL (≈ 0.843 µM) | 55 | 25 µg/mL (≈ 54.1 µM) | 0.2 µg/mL (≈ 0.432 µM) | > 100 µg/mL | 0.39 µg/mL (≈ 0.843 µM) |  |  |  |  |  |  |  |  | Cn1nnnc1SCC1=C(C(=O)O)N2C(=O)C(NC(=O)C(O)c3ccccc3)C2SC1 (configuration not stated) |
